This series deals with MS2 coat protein. Briefly: apparent Kd, MS2 coat protein; higher = weaker binding; RNA-MaP array; FMN 200 µM where present. An outline of the steps: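 Designs were transcribed by stalled E. coli RNA polymerase on Illumina sequencing-chip clusters. They were titrated with SNAP-549-labelled MS2 coat protein from 0.7 or 1.5 nM, doubling to 3 µM, in 100 mM Tris-HCl pH 7.5, 80 mM KCl, 4 mM MgCl2, BSA, DTT, yeast tRNA and Tween-20, without and then with constant ligand. The apparent Kd is the median of filtered per-cluster fits after normalisation of green signal to red-channel RNA signal and control-cluster median Fmax.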

[1] abbreviates: designed as: OFF switch for flavin mononucleotide, no ligand.
The mark [2] stands for this setting: ligand present: flavin mononucleotide, designed as: OFF switch for flavin mononucleotide.
Setting [3] is: designed as: ON switch for flavin mononucleotide, no ligand.
[4] abbreviates: ligand present: flavin mononucleotide, designed as: ON switch for flavin mononucleotide.

With “GAUUAACAUGAGGAUCACCCAUGUGAGGAUAUGAACUAGACCACUUACCCGAUAUUGUUCAGAAGGCGCAUUCU”, the “apparent Kd” value by setting is: under setting [1], 34.1 nM; under setting [2], 39.5 nM.

On to “GUUUUUGCAUGAGGAUAUGCUCGCAUUUCAAGAGCAGAAGGUAUUUCUUUUGACAUGAGGAUCACCCAUGUAUUUAUCAUUGAA”, for which the “apparent Kd” value was 21 nM under setting [3] and 18.9 nM under setting [4].

As for “ACUAGAUGCGUGAAAUAACACAUGAGGAUCACCCAUGUGACGCAGGAUAUAACCAGAUCAGAAAGUUAGAAGGGUGAGCACGCA”, the “apparent Kd” value turned out to be 60.8 nM under setting [3] and 31.8 nM under setting [4].

As to “GAUUGACAUGAGGAUCACCCAUGUGAGGAUAUCGGCUGGACCGUGUUGGCUUCCGUCUCGAGAAGGCGCAUAGG”, the “apparent Kd” value runs as follows: under setting [1], 16 nM; under setting [2], 23.3 nM.

For “CGACCCUGAACGAAAUCAUGCAGUCAGGAUAUACAUGAGGAUCACCCAUGUGCGUACCAACUCGUGUAGAAGGGACUUUCAGGA”, the “apparent Kd” value is, setting by setting: under setting [1], 15.6 nM; under setting [2], 32.3 nM.

As to “AUCCGGCGUGUAGGAUAUGGAUCCGAUUAGGAUCCAGAAGGACAUGAGGAUCACCCAUGUACAUGUAAACAGUCAUCACCGGAA”, the “apparent Kd” value runs as follows: under setting [1], 10.2 nM; under setting [2], 49.4 nM.

For the sequence “GUCUGGUUAGGAUAUACAGUGUCCACGAGUUAGUUGCCCUAACAUGAGGAUCACCCAUGUAGAAGGAGCGAGAA”, the “apparent Kd” value reads like this: under setting [1], 22.2 nM; under setting [2], 22.6 nM.

Take “AAAAUACAUGAGGAUCACCCAUGUGAGUCGAACGCAGGAUAUCGCCGUUGAAAAGGGCGGCGAGAAGGGUGCCGAA”: the “apparent Kd” value is, setting by setting: under setting [3], 62.5 nM; under setting [4], 46.8 nM.

For the sequence “AACGUGGCUUAGGAUAUUGCUACGCAAAAGUAACAAGAAGGAGGCACAUGAGGAUCACCCAUGUGAUUCGUUGA”, the “apparent Kd” value was 19.8 nM under setting [1] and 44.9 nM under setting [2].

With “CUAGUACAUGAGGAUCACCCAUGUCAGGAUAUUGGAUAUGACAUGGAAAACAUGUUAACAAGAAGGGACUAUAG”, the “apparent Kd” value runs as follows: under setting [1], 245 nM; under setting [2], 209 nM.

“ACGCCCUGAGGAUAUCUUAUCCCGCACAUGAGGAUCACCCAUGUUCUCCUCCGGGCUCCGAGAGAAGGCAGGCCCA”: the “apparent Kd” value runs as follows: under setting [1], 30.7 nM; under setting [2], 41.2 nM.

Turning to “GCGUUGAUGUAGAAGGUACAUGAAUAUAUUUAAUACCUCAAGUAACAUGAGGAUCACCCAUGUAGUAAGGAUAUACAUGAACGC”, the “apparent Kd” value under setting [3] stood at 88.6 nM and the “apparent Kd” value under setting [4] is 56.1 nM.

For “AUCAGCUCGUCAGGAUAUACGUCACGGCGUCAGCAGUGUGGUAAGAUCACAUGAGGAUCACCCAUGUAGAAGGGACGAGCUGAU”, the “apparent Kd” value by setting is: under setting [1], 19.5 nM; under setting [2], 226 nM.

For “CUUUCCAGGUAGAAGGGAUUACUACAUGAGGAUCACCCAUGUCGAUUGAUCAGGAUAUGCCUGUCACGACGCGUGAUGCUAGAG”, the “apparent Kd” value is, setting by setting: under setting [3], 322 nM; under setting [4], 66.3 nM.

Take “UUUUAACAUGAGGAUCACCCAUGUGAGGAUAUCGAAAUUUAUAUUAAUAUUAUUAUAACGAGAAGGCACAUUUU”: the “apparent Kd” value amounted to 66.5 nM under setting [1] and 82.9 nM under setting [2].

Consider “AGCUACGUUUCGUAGCAGCUAGGUGAGGAUAUUCAAUUUUUCACAUGAGGAUCACCCAUGUAUGUGAAGAAGGCGCCUAGAAAU”, for which the “apparent Kd” value is, setting by setting: under setting [3], 11.1 nM; under setting [4], 4.98 nM.

On to “GGGUACGUUUCGUAGCAGUGUCAUCGAGAAGGCCCUGACAUGAGGAUCACCCAUGUUGUUACAUGGGAGGAUAUCGAUGAUCCC”, for which the “apparent Kd” value under setting [3] turned out to be 53.6 nM and the “apparent Kd” value under setting [4] came out at 8.36 nM.

For the sequence “AGGUUGUGAGGAUAUUAGUUUUAUGAUUGGAGGAGUUUGGCUGAGAAGGCACAUGAGGAUCACCCAUGUAGAUC”, the “apparent Kd” value reads like this: under setting [1], 61.9 nM; under setting [2], 124 nM.

“ACUAAUUAGUGAGGAUAUACAUAAUUUAUAACUGUAGAAGGCACAAACCUCAAGACAUGAGGAUCACCCAUGUGGUAUAUAGAU”: the “apparent Kd” value by setting is: under setting [1], 169 nM; under setting [2], 388 nM.

Regarding “AUACAUGAGGAUCACCCAUGUUACAUGGUCUUGAUAUUACGUAGAAGGAUGAUAUUAUUAUUAGCAUAGGAUAUACAAUUUGUA”, the “apparent Kd” value by setting is: under setting [1], 57.5 nM; under setting [2], 44 nM.

Regarding “CGGGAGUCAGGAUAUACGAACAUGUCGCCAGAUGUCAUGGUACAUGAGGAUCACCCAUGUAGAAGGGAGGAGAU”, the “apparent Kd” value under setting [1] stood at 139 nM and the “apparent Kd” value under setting [2] came out at 103 nM.

As to “AAAAGUUGAGGAUAUACAAAAUGAUUGCGAAAUCAAUUAAAACAUGAGGAUCACCCAUGUAGAAGGCGAUAAAA”, the “apparent Kd” value is, setting by setting: under setting [1], 31.1 nM; under setting [2], 25.9 nM.

With “GUAGCUAUCGGAGGAUAUUCAUACCGGAAACGGACAUGAGGAUCACCCAUGUCGCGAAAGCGUUGGGAGAAGGCCGAUAGCUAC”, the “apparent Kd” value under setting [3] is 237 nM and the “apparent Kd” value under setting [4] was 21.4 nM.

For “UUUAUGUGAGGAUAUACGAAUAGUAAGUAAGUAUUACAGACGUAGAAGGCACAUGAGGAUCACCCAUGUGAACC”, the “apparent Kd” value runs as follows: under setting [1], 38.5 nM; under setting [2], 78 nM.

Take “UGCUGACGAGGAUAUACAUGAGGAUCACCCAUGUUGGUUCAGCGACUUCGGUCGCAAUGUAGAAGGCGUCAGCU”: the “apparent Kd” value by setting is: under setting [1], 410 nM; under setting [2], 277 nM.

For the sequence “GACCGUCACAGUUACCGGUUGAACGAGGAUAUGAUUACUGGGCCUGCACAUGAGGAUCACCCAUGUCAGAAGGCGUUCAGUCCC”, the “apparent Kd” value came to 5.86 nM under setting [1] and 18.9 nM under setting [2].

Take “AAAGCAACAUGAGGAUCACCCAUGUAGGAUAUCGCUAUUGUAAUCAUGAAACAUGAUUACAAUAGCGAGAAGGACAUAUGCAAA”: the “apparent Kd” value runs as follows: under setting [1], 11.3 nM; under setting [2], 12.9 nM.

“AAUAACAGAGGAUAUACGAAAAUAAGCGGAAACGCAAAGGGACAUGAGGAUCACCCAUGUAGAAGGCUGGAUAA”: the “apparent Kd” value came to 32.6 nM under setting [1] and 183 nM under setting [2].

For the sequence “UUGGACGUCGUAGGAUAUGUAGGAUAUGCCUACAUGAGGAUCACCCAUGUUGACAUGGAAGAAGGACAGAAGGACGAUGUCCAU”, the “apparent Kd” value under setting [3] turned out to be 108 nM and the “apparent Kd” value under setting [4] was determined as 6.64 nM.

For the sequence “AUCAGCUCGUCAGGAUAUACGUCACUGCGUCAGCACUGUGGUAAGAUCACAUGAGGAUCACCCAUGUAGAAGGGACGAGCUGAU”, the “apparent Kd” value was determined as 17.7 nM under setting [1] and 172 nM under setting [2].

For “UGUCGGAGCAGAGGAUAUUACAUGAGGAUCACCCAUGUAUGAACCAAUAGCUGGAAACAGCACUGUAAGAAGGCUGCUCCGACA”, the “apparent Kd” value reads like this: under setting [1], 8.67 nM; under setting [2], 96.2 nM.

Regarding “UUACUAUUACAGAAGGCUAAAUAAUAUAUAAAUGGAGGAUAUGUAACAUGAGGAUCACCCAUGUUUCACCCACAUGAGGAUCAC”, the “apparent Kd” value under setting [1] turned out to be 8.45 nM and the “apparent Kd” value under setting [2] amounted to 23.8 nM.

For “UAGCAGUGCGGGUAGGAUAUGUAGGGUGGUACAUGAGGAUCACCCAUGUAUCCACCCUUCGACCGGCAGAAGGGCCUGUCACUGC”, the “apparent Kd” value is, setting by setting: under setting [3], 22 nM; under setting [4], 22.6 nM.

For the sequence “GGUCAGGGUGUGAGGAUAUUUACCUAUCACAGUGUGAAGAAGGCACAUGAGGAUCACCCAUGUUAACUGCGGGC”, the “apparent Kd” value under setting [1] came out at 51.7 nM and the “apparent Kd” value under setting [2] was found to be 76.7 nM.

As for “UGCUACGUUUCGUAGCAGUGUCAUCGAGAAGGCCCUGACAUGAGGAUCACCCAUGUUGUUACAUGGGAGGAUAUCGAUGAUACG”, the “apparent Kd” value under setting [3] was 12 nM and the “apparent Kd” value under setting [4] stood at 4.9 nM.

For the sequence “UUUUAGUCAGGAUAUACAUGAGGAUCACCCAUGUAAAAUUUUAGUUUAAUUUGAAUGUGUAGAAGGGACAUUUU”, the “apparent Kd” value runs as follows: under setting [1], 24.7 nM; under setting [2], 22.9 nM.

Turning to “UAAUAAAGUGUGAGGAUAUGCUGGUCCAUAGAUCAGCAGAAGGCACAUGAGGAUCACCCAUGUAAUAUAUAAAU”, the “apparent Kd” value by setting is: under setting [1], 28.4 nM; under setting [2], 145 nM.

As for “GUGUACAGAGGAUAUACUGGAGCAUGGAAACAUGCAACCUCACAUGAGGAUCACCCAUGUAGAAGGCUGUACAC”, the “apparent Kd” value runs as follows: under setting [1], 334 nM; under setting [2], 28.2 nM.

“CGGGUCUGAGGAUAUCCAUCUUCAUACAUGAGGAUCACCCAUGUUUACCCUUGGGUUCCUGGAGAAGGCAGUUUUC”: the “apparent Kd” value came to 166 nM under setting [1] and 162 nM under setting [2].

Regarding “UGGACUGGGCAGAAGGGACAUGAGGAUCACCCAUGUCUUGGGCUACUUCAGUCAGGAUAUGCCCGUUGAAUAUCCGUGCAUCAA”, the “apparent Kd” value is, setting by setting: under setting [1], 10.2 nM; under setting [2], 52.6 nM.

“UUAUUUUUACAGAAGGUUUAAUAAUAUGUAUGAGAAGGAUAUGUAACAUGAGGAUCACCCAUGUUUUAUUUAUAUGAGGUUCGU”: the “apparent Kd” value reads like this: under setting [1], 15.3 nM; under setting [2], 12.5 nM.

As to “GCUGACGAUGUAGGAUAUCUCGACGAUAAGUCGAGAGAAGGACAUGAGGAUCACCCAUGUAAAAUCCCGUCAGCGAGGAAACUC”, the “apparent Kd” value was 16.4 nM under setting [1] and 23.1 nM under setting [2].

On to “AGUCGGCGAGGAUAUACAUGAGGAUCACCCAUGUGAGAUAGUGCACGCGUACGUGUACGUAGAAGGCGCUGACA”, for which the “apparent Kd” value runs as follows: under setting [1], 12.1 nM; under setting [2], 23.2 nM.

Regarding “UCCUCGUCAGGAUAUCCACGGAAUAGCGGGAUACCGAGCGUGGAGAAGGGACAUGAGGAUCACCCAUGUAAAAU”, the “apparent Kd” value runs as follows: under setting [1], 29.4 nM; under setting [2], 61.2 nM.

Take “UUUUUACAUGAGGAUCACCCAUGUCAGGAUAUGGUUAUAUUUUAUUAUUUUAUUUUUUCCAGAAGGGACUAUUA”: the “apparent Kd” value under setting [1] was determined as 343 nM and the “apparent Kd” value under setting [2] is 162 nM.

For the sequence “GUAGGGAUUACAUGAGGAUCACCCAUGUCAGAACGGGUAAUCAGAAGGUAUUAUUAGGGAGAGGGUAAGGAUAUGAUUUUUUAU”, the “apparent Kd” value under setting [3] is 433 nM and the “apparent Kd” value under setting [4] amounted to 344 nM.

As to “CUUGUUUAUGUGAGGAUAUACUGUUAGUAUAGUUUGUAGAAGGUACAUGAGGAUCACCCAUGUUUAUUACUCUU”, the “apparent Kd” value is, setting by setting: under setting [1], 13.7 nM; under setting [2], 13.8 nM.

On to “AGAAACUACGAGAAGGACAUGUGGUCCUUCAGUUACAUGAGGAUCACCCAUGUAGGAUAUCGUAGUUUCAGGAUCGUGAGAUCA”, for which the “apparent Kd” value is, setting by setting: under setting [1], 40.8 nM; under setting [2], 12.3 nM.

What is called apparent Kd is the concentration giving half-maximal binding under the conditions of the assay.

For the origin of these results see the EternaBench riboswitch data.
